Reference: ChEMBL document CHEMBL5346932, “Structure-activity relationships of actively FhuE transported rifabutin derivatives with potent activity against Acinetobacter baumannii” (Eur J Med Chem, 2023)
Converted amounts (≈) assume the structure as drawn.

Legend:
Acinetobacter baumannii [1] = experiment: Antibacterial activity against Acinetobacter baumannii HUMC1 cultured in RPMI 1640 medium supplemented with 10% FCS assessed as bacterial growth inhibition incubated for 20 hrs by CLSI based microbroth dilution method; type: functional; settings: Acinetobacter baumannii, HUMC1, 20 h, read-out: MIC
How it was run: (§1)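 CLSI broth microdilution in RPMI 1640 + 10% FCS in place of CAMHB. Compounds in 2-fold dilution series; inoculum 5×10^5 CFU/mL. Plates held static at 35 °C for 20 h. MIC read visually as the lowest concentration with no visible growth. […] is the reciprocal of this MIC.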

[2] = Drug accumulation in wild type Acinetobacter baumannii HUMC1 cultured in iron-rich CAMHB media at >=0.05 uM incubated for 10 mins by LC-MS/MS analysis; type: ADME
How it was run: (§2)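 5 mL of suspension was dosed from DMSO stocks (0.002–5 mM) and shaken at 150 rpm for 10 min at 37 °C. Cells were pelleted, washed, and lysed (sucrose/EDTA). LC-MS/MS MRM quantitation used caffeine-normalized standard curves in spiked lysate. Reported as amount per 5 mL; n≥2 independent replicates.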

Acinetobacter baumannii [3] = experiment: Antibacterial activity against Acinetobacter baumannii HUMC1 harboring FhuE deletion mutant assessed as bacterial growth inhibition incubated for 20 hrs by CLSI based microbroth dilution method; type: functional
How it was run: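 Microbroth dilution per CLSI in RPMI 1640 + 10% FCS (in place of CAMHB). Compounds as 2-fold serial dilutions; inoculum 5×10^5 CFU/mL of previously described HUMC1-derived mutant strains. Incubated static at 35 °C for 20 h. MIC read visually as lowest concentration preventing visible growth.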

[4] = Drug accumulation in Acinetobacter baumannii HUMC1 cultured in iron-limited RPMI medium supplemented with 10% FCS measured per 5 ml of culture medium at 0.005 uM incubated for 10 mins by LC-MS/MS analysis; type: ADME
How it was run: (§3)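 The periplasm was released by cold 0.5 mM MgSO4 shock. Cells were then sonicated and DNase-treated, and a 30000 g spin separated cytoplasm from the membrane pellet. Fractions were quantified by LC-MS/MS against standard curves. Reported as ng per 5 mL; n = 4 in duplicate.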

Staphylococcus aureus = experiment: Antibacterial activity against Staphylococcus aureus USA300 UAMS-1625 assessed as bacterial growth inhibition incubated for 20 hrs by CLSI based microbroth dilution method; type: functional
How it was run: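 CLSI broth microdilution in CAMHB against S. aureus USA300 UAMS-1625. Compounds in 2-fold dilution series; inoculum 5×10^5 CFU/mL. Incubated without shaking at 35 °C for 20 h. MIC read visually as the lowest concentration preventing visible growth. Fold changes are relative to the rifabutin MIC.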

[5] = Drug accumulation in Acinetobacter baumannii HUMC1 harboring fhuE deletion mutant cultured in iron-rich CAMHB media at 0.5 to 5 uM incubated for 10 mins by LC-MS/MS analysis; type: ADME; settings: dose 0.5-5 µM
How it was run: (§4)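 5 mL suspension dosed from DMSO stocks (0.002–5 mM), 10 min at 37 °C, 150 rpm. Cells pelleted, washed in TBS and sucrose buffers, lysed, extracted with formic acid/CH3CN/CH3OH. LC-MS/MS MRM quantification against spiked-matrix standards, caffeine internal standard. Reported as ng per 5 mL suspension; n ≥ 2 independent replicates, mean ± SEM.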

[6] = Drug accumulation in periplasm of Acinetobacter baumannii HUMC1 cultured in iron-limited RPMI medium supplemented with 10% FCS at 0.005 uM incubated for 10 mins by LC-MS/MS analysis; type: ADME, subcellular; how it was run: as §3
[7] = Inhibition of transcription in Acinetobacter baumannii HUMC1 using pVT784 as reporter plasmid preincubated for 30 mins followed by reporter plasmid addition and measured after 60 mins by Nano-Glo luciferase assay; type: functional
How it was run: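 Cell-free transcription/translation used A. baumannii HUMC1 extract at 1.2 mg/mL, with extract from 2xYT+P culture after a run-off step and dialysis at pH 8.2. Compound was preincubated with extract for 30 min on ice. Reporter plasmid (0.5 nM) was then added and luminescence read after 60 min at 25 °C. Compounds were tested at 8 to 0.002 mg/L in triplicate. IC50 was fit from no-compound-normalized signal.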

[8] = Drug accumulation in periplasm of Acinetobacter baumannii HUMC1 cultured in iron-limited RPMI medium supplemented with 10% FCS measured per 5 ml of culture medium at 0.005 uM incubated for 10 mins by LC-MS/MS analysis; type: ADME, subcellular; how it was run: as §3
[9] = Drug accumulation in membrane of Acinetobacter baumannii HUMC1 cultured in iron-limited RPMI medium supplemented with 10% FCS at 0.005 uM incubated for 10 mins by LC-MS/MS analysis; type: ADME, cell membranes; how it was run: as §3
[10] = Drug accumulation in Acinetobacter baumannii HUMC1 cultured in iron-limited RPMI medium supplemented with 10% FCS measured per 5 ml of culture medium at 0.05 uM incubated for 10 mins by LC-MS/MS analysis; type: ADME; how it was run: as §2
[11] = Drug accumulation in wild type Acinetobacter baumannii HUMC1 cultured in iron-limited RPMI medium supplemented with 10% FCS at 0.002 to 0.02 uM incubated for 10 mins by LC-MS/MS analysis; type: ADME; settings: dose 0.002-0.02 µM; how it was run: as §2
[12] = Drug accumulation in cytoplasm of Acinetobacter baumannii HUMC1 cultured in iron-limited RPMI medium supplemented with 10% FCS measured per 5 ml of culture medium at 0.005 uM incubated for 10 mins by LC-MS/MS analysis; type: ADME, subcellular; how it was run: as §3
[13] = Drug accumulation in Acinetobacter baumannii HUMC1 harboring fhuE deletion mutant cultured in iron-rich CAMHB media at <0.02 uM incubated for 10 mins by LC-MS/MS analysis; type: ADME; settings: BLD = below limit of detection; how it was run: as §4
Acinetobacter baumannii [14] = experiment: Antibacterial activity against Acinetobacter baumannii HUMC1 cultured in iron-limited RPMI medium supplemented with 10% FCS assessed as inverse MIC incubated for 20 hrs by CLSI based microbroth dilution method; type: functional; how it was run: as §1
[15] = Drug accumulation in cytoplasm of Acinetobacter baumannii HUMC1 cultured in iron-limited RPMI medium supplemented with 10% FCS at 0.005 uM incubated for 10 mins by LC-MS/MS analysis; type: ADME, subcellular; how it was run: as §3
[16] = Drug accumulation in Acinetobacter baumannii HUMC1 harboring fhuE deletion mutant cultured in iron-limited RPMI medium supplemented with 10% FCS at <0.02 uM incubated for 10 mins by LC-MS/MS analysis; type: ADME; settings: BLD = below limit of detection; how it was run: as §4
[17] = Drug accumulation in membrane of Acinetobacter baumannii HUMC1 cultured in iron-limited RPMI medium supplemented with 10% FCS measured per 5 ml of culture medium at 0.005 uM incubated for 10 mins by LC-MS/MS analysis; type: ADME, cell membranes; how it was run: as §3
[18] = Drug accumulation in Acinetobacter baumannii HUMC1 harboring fhuE deletion mutant cultured in iron-limited RPMI medium supplemented with 10% FCS at 0.5 to 5 uM incubated for 10 mins by LC-MS/MS analysis; type: ADME; settings: dose 0.5-5 µM; how it was run: as §4

## CO[C@H]1/C=C/O[C@@]2(C)Oc3c(C)c(O)c4c(c3C2=O)C2=NC3(CCN(CC(C)C)CC3)NC2=C(NC(=O)/C(C)=C\C=C\[C@H](C)[C@H](O)[C@@H](C)[C@@H](O)[C@@H](C)[C@H](OC(C)=O)[C@@H]1C)C4=O [RIFABUTIN]
Acinetobacter baumannii [1]
  MIC: 0.001 µg/mL (≈ 0.00118 µM)
[2]
  Drug uptake: Active
Acinetobacter baumannii [3]
  MIC: 0.5 µg/mL (≈ 0.59 µM)
[4]
  Drug uptake: 12.44 ng
Staphylococcus aureus
  MIC: 0.016 µg/mL (≈ 0.0189 µM)
[5]
  Drug uptake: Active
[6]
  Drug uptake: < 1%
[7]
  IC50: 0.07 µg/mL (≈ 0.0826 µM)
[8]
  Drug uptake: 2.66 ng
[9]
  Drug uptake: 20%
[10]
  Drug uptake: 36.08 pmol
[11]
  Drug uptake: Active
[12]
  Drug uptake: 0.02 ng
[13]
  Drug uptake: Bld
Acinetobacter baumannii [14]
  1/MIC: 1000 L/mg
[15]
  Drug uptake: 79%
[16]
  Drug uptake: Bld
[17]
  Drug uptake: 0.69 ng
[18]
  Drug uptake: Active
